The target of assay [1] is T1, Integrin alpha-IIb/beta-3 (Homo sapiens, UniProt P05106+P08514). As to the kind of experiment: Displacement of L-762,745 from Fibrinogen Receptor of human platelets by flow cytometry. An outline of the steps:
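Resting human gel-filtered platelets at 2 × 10⁶ cells/mL final, incubated 2 h at room temperature with fluorescein-labelled L-762,745 (110 nM final) and competitor at 0.05–1000 nM. Read by flow cytometry (FACScan).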
(A flow cytometer gives signals particle by particle.)
Target sequence in this assay (P05106 27-788 limits assumed): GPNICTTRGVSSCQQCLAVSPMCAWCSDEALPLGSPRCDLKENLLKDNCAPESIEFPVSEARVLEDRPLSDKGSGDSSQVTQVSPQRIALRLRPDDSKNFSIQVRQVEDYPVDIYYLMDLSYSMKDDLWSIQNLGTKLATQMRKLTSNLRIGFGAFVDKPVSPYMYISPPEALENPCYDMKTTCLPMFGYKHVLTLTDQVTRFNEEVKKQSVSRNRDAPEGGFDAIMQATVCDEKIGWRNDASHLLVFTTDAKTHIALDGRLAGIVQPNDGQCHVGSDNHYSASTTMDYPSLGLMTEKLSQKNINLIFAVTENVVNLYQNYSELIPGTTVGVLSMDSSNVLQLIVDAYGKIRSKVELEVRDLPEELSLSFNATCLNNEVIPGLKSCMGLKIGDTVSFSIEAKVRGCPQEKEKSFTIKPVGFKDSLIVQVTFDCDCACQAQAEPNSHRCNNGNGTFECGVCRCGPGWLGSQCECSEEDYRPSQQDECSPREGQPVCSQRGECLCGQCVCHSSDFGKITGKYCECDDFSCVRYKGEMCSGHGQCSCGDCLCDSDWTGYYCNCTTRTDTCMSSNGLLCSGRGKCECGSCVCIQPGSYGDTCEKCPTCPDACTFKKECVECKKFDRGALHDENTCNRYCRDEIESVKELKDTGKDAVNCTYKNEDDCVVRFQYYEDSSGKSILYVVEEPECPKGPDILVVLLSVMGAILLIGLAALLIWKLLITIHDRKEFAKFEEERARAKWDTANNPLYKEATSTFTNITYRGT
Target sequence in this assay (P08514 32-887 limits assumed): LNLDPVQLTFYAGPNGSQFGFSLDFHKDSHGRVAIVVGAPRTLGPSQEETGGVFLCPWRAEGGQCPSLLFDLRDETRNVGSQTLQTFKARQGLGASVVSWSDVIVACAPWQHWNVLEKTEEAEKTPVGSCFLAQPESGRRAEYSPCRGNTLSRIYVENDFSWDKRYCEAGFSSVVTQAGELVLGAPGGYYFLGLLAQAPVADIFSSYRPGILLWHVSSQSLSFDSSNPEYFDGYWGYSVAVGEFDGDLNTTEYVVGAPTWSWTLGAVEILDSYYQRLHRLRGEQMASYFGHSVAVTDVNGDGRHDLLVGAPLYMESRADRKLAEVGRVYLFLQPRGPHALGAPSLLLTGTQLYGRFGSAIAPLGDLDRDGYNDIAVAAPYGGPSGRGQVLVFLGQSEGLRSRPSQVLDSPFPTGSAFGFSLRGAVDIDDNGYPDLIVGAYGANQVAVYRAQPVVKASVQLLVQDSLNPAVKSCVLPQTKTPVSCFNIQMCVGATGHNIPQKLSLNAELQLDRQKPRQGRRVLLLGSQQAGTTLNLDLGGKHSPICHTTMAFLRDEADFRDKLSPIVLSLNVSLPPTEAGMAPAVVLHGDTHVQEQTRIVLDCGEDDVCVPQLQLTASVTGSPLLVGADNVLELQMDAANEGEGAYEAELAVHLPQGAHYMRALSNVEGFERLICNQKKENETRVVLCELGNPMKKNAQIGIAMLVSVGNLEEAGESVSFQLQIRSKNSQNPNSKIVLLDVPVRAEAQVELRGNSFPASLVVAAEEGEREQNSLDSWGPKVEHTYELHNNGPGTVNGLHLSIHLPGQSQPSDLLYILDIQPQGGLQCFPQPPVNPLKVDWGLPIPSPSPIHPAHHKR
Target sequence in this assay (P08514 891-1039 limits assumed): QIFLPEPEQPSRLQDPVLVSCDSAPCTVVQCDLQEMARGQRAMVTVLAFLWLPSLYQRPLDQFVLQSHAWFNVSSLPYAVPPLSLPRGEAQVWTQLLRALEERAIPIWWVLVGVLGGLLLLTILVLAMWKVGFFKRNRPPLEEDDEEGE

Assay [2] concerns the target T1, Integrin alpha-IIb/beta-3. As to the kind of experiment: Inhibition of [125I]L-692884 binding to purified GPIIb/IIIa by silicate scintillation proximity assay(SPA). In kind it is protein-complex assay. Background: SPA uses beads or plates that emit light when radiolabelled molecules are held near them.
Assay [3] addresses T1, Integrin alpha-IIb/beta-3. Kind of assay: In vitro inhibition of [125I]L-692884 binding to Fibrinogen receptor by silicate scintillation proximity assay(SPA). In kind it is protein-complex assay.
Assay [4] addresses T1, Integrin alpha-IIb/beta-3. Kind of assay: Equilibrium dissociation constant was measured from displacement of L-762,745 from Fibrinogen receptor of human platelets by flow cytometry.
Target sequence in this assay (P05106 27-788 limits assumed): as the sequence (P05106 27-788 limits assumed) above
Target sequence in this assay (P08514 32-887 limits assumed): as the sequence (P08514 32-887 limits assumed) above
Target sequence in this assay (P08514 891-1039 limits assumed): as the sequence (P08514 891-1039 limits assumed) above

What is called Kd is the concentration at which binding is half-saturated. On to `CS(=O)(=O)N[C@@H](CNC(=O)c1cc2cc(CCC3CCNCC3)sc2s1)C(=O)O`, for which, in assay [1], the affinity, expressed as Kd, was 52 nM. The ED50 in assay [2] was 1.2 nM.
What is called IC50 is the concentration that gives 50% inhibition. `O=C(NC[C@H](NS(=O)(=O)c1cccs1)C(=O)O)c1cc2cc(CCC3CCNCC3)sc2s1` yielded an IC50 in assay [3] of 0.04 nM. Besides, binding in assay [4] was characterised by a dissociation constant (Kd) of 0.15 nM.
`O=C(NC[C@H](NS(=O)(=O)c1ccccc1)C(=O)O)c1cc2sc(CCC3CCNCC3)cc2s1` showed a Kd in assay [4] of 0.15 nM.
In turn, `O=C(NC[C@H](NS(=O)(=O)c1cccnc1)C(=O)O)c1cc2cc(CCCC3CCNCC3)sc2s1` had an IC50 in assay [3] of 0.07 nM. Also, in assay [4], the Kd amounted to 17 nM.
The corresponding values for `O=C(NC[C@H](NS(=O)(=O)c1cccs1)C(=O)O)c1cc2sc(CCC3CCNCC3)cc2s1` are 0.04 nM and 0.092 nM.
In turn, `O=C(NC[C@H](NS(=O)(=O)c1cccnc1)C(=O)O)c1ccc2c(c1)C(=O)N(CCC1CCNCC1)C2` had a Kd in assay [4] of 2.2 nM.
For `O=C(NCC(NS(=O)(=O)c1cccnc1)C(=O)O)c1cc2cc(CCC3CCNCC3)sc2s1` (single isomer, unassigned), the Kd in assay [4] is 28 nM. Also, the ED50 in assay [2] was determined as 0.47 nM.
`O=C(NC[C@H](NS(=O)(=O)c1cccnc1)C(=O)O)c1cc2sc(CCC3CCNCC3)cc2s1`: the Kd in assay [1] worked out at 0.08 nM. Also, the ED50 in assay [2] amounted to 0.11 nM.
In the same order, the values of `CCCCS(=O)(=O)N[C@@H](CNC(=O)c1cc2cc(CCC3CCNCC3)sc2s1)C(=O)O` are 5.6 nM and 0.12 nM.
`O=C(NC[C@H](NS(=O)(=O)c1cccnc1)C(=O)O)c1cc2cc(C3CCNCC3)sc2s1` had an IC50 in assay [3] of 0.45 nM. The same compound had a dissociation constant Kd in assay [4] of 22 nM.
The corresponding values for `CCCCS(=O)(=O)N[C@@H](CNC(=O)c1cc2sc(CCC3CCNCC3)cc2s1)C(=O)O` are 0.21 nM and 3 nM.
The corresponding values for `O=C(NC[C@H](NS(=O)(=O)c1cccnc1)C(=O)O)c1cc2cc(CCC3CCNCC3)sc2s1` are 0.047 nM and 0.07 nM.
In the same order, the values of `O=C(NC[C@H](NS(=O)(=O)c1ccc(Cl)cc1)C(=O)O)c1cc2cc(CCC3CCNCC3)sc2s1` are 0.09 nM and 0.026 nM.
Turning to `O=C(NC[C@H](NS(=O)(=O)c1ccccc1)C(=O)O)c1cc2cc(CCC3CCNCC3)sc2s1`, the IC50 in assay [3] stood at 0.03 nM. Besides, in assay [4], the Kd worked out at 0.023 nM.
Consider `CCOCCS(=O)(=O)N[C@@H](CNC(=O)c1cc2sc(CCC3CCNCC3)cc2s1)C(=O)O`, for which the Kd in assay [1] came to 1.1 nM. Moreover, in assay [2], the ED50 stood at 0.27 nM.
For `O=C(O)CCNC(=O)c1ccc2c(c1)C(=O)N(CCC1CCNCC1)C2`, the IC50 in assay [3] came out at 13 nM. Further, in assay [4], the Kd was found to be 550 nM.
For the compound `CCOCCS(=O)(=O)N[C@@H](CNC(=O)c1cc2cc(CCC3CCNCC3)sc2s1)C(=O)O`, in assay [1], binding was put at a Kd of 1.2 nM. Moreover, the ED50 in assay [2] came to 0.13 nM.

Source of the values: ChEMBL document CHEMBL1132259, “Non-peptide GPIIb/IIIa inhibitors. 20. Centrally constrained thienothiophene alpha-sulfonamides are potent, long acting in vivo inhibitors of platelet aggregation” (J Med Chem, 1999).
